2 molecules from ChEMBL document CHEMBL4725350, “2-Oxaadamant-1-yl Ureas as Soluble Epoxide Hydrolase Inhibitors: In Vivo Evaluation in a Murine Model of Acute Pancreatitis” (J Med Chem, 2020) can be followed below.

Data set [1] in a line: Acute toxicity in CD-1 mouse assessed as effect on body weight at 5 to 80 mg/kg, ip administered daily for 5 days and measured for 5 days. The class given is organism-based. Conditions: in vivo, 240 h, dose 5-80 mg/kg, time 10 day. The essentials:
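Mice received the compound intraperitoneally once a day for five consecutive days at 5, 10, 20 and 80 mg/kg. Acute toxicity was judged from body weight during treatment, apparent behaviour problems and the presence of petechiae.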

Data set [2] is described as follows: Stability in rat liver microsomes assessed as parent compound remaining measured after 60 mins in presence of NADPH by LC-MS/MS analysis. It is filed as ADME, Microsome. Conditions: read-out: Stabilty. The essentials: (§1)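 Compound is incubated at 37 °C with human, mouse or rat liver microsomes in 50 mM phosphate buffer pH 7.4. […] Samples at 0–60 min are quenched into acetonitrile; percent parent remaining at 60 min is reported. Testosterone is the positive control.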

Data set [3] has as its target T1, Bifunctional epoxide hydrolase 2 (Rattus norvegicus, UniProt P80299).
T1 sequence (P80299 whole entry): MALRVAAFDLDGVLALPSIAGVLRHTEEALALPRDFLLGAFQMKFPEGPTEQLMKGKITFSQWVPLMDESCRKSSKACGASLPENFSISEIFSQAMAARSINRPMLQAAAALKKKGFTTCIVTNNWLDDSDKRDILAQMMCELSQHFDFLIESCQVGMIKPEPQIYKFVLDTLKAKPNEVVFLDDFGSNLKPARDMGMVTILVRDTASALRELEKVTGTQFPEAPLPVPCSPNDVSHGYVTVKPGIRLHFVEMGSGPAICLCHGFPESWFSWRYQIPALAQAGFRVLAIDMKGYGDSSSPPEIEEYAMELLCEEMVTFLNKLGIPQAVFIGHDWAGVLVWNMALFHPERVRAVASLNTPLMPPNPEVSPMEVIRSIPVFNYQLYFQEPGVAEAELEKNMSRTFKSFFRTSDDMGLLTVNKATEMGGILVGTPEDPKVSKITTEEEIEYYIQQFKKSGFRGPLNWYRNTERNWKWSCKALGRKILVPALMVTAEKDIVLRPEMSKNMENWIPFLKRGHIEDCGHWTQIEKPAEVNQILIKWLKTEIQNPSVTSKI
In words: Inhibition of recombinant rat soluble epoxide hydrolase using CMNPC as substrate preincubated for 5 mins followed by substrate addition and measured at 30 secs interval for 10 mins by fluorescence assay. The method in brief: (§2)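 Purified recombinant enzyme was preincubated with inhibitor (0.4–100,000 nM final) for 5 min at 30 °C in 100 mM sodium phosphate, pH 7.4, with 0.1 mg/mL BSA and 1% DMSO. CMNPC was added at 5 μM final. 6-Methoxynaphthaldehyde fluorescence (ex 330/em 465 nm) was read every 30 s for 10 min. IC50 values are averages of three replicates.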

The test system of data set [4] is AR-42J cell line. In words: Protection against cerulein-induced pancreatic damage in rat AR42J cells assessed as reduction in CHOP mRNA level at 60 uM preincubated for 1 hr followed by cerulein addition and measured after 8 hrs by Trisure-reagent based RT-PCR analysis. The class given is functional, cell-based. The conditions noted are these: time 9.0 hrs. The essentials: (§3)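 Rat pancreatic acinar AR42J cells are exposed to 10 nM cerulein with or without inhibitor co-incubation at 60 μM. IL-6, TNF-α, CHOP and TRB3 mRNA levels are measured and compared with control and cerulein-only cells. Mean ± SEM, n = 5 per group.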

For data set [5], the system named is AR-42J cell line. In words: Protection against cerulein-induced pancreatic damage in rat AR42J cells assessed as reduction in TNF-alpha mRNA level at 60 uM preincubated for 1 hr followed by cerulein addition and measured after 8 hrs by Trisure-reagent based RT-PCR analysis. It is filed as functional, cell-based. The conditions noted are these: time 9.0 hrs. The essentials: as §3

A short description of data set [6]: Stability in mouse liver microsomes assessed as parent compound remaining measured after 60 mins in presence of NADPH by LC-MS/MS analysis. The class given is ADME, Microsome. Conditions: read-out: Stabilty. The method in brief:
as §1

Data set [7] can be described thus: AUClast in CD-1 mouse at 1 mg/kg, iv measured up to 24 hrs by LC-MS analysis. The class given is ADME, organism-based. Conditions: in vivo. More on the design: route intravenous, dose 1 mg/kg, time <=24. The method in brief:
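Single dose, 1 mg/kg, given to mice intravenously or intraperitoneally. Parameters are taken from the plasma concentration–time profile: T1/2, Tmax, Cmax, C0 (iv only), AUClast, AUCINF_obs, Vz and Cl. Bioavailability is derived from ip versus iv exposure.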

The next data set in a line: physchem. The conditions noted are these: 1% DMSO/99% PBS buffer solution.
In data set [8] the test system is AR-42J cell line. In words: Protection against cerulein-induced pancreatic damage in rat AR42J cells assessed as reduction in IL-6 mRNA level at 60 uM preincubated for 1 hr followed by cerulein addition and measured after 8 hrs by Trisure-reagent based RT-PCR analysis. It is filed as functional, cell-based. Conditions: time 9.0 hrs. The essentials:
as §3

Data set [9] deals with Voltage-gated inwardly rectifying potassium channel KCNH2 (Homo sapiens, UniProt Q12809). In words: Inhibition of human ERG at 10 uM.
Voltage-gated inwardly rectifying potassium channel KCNH2, sequence (Q12809 whole entry): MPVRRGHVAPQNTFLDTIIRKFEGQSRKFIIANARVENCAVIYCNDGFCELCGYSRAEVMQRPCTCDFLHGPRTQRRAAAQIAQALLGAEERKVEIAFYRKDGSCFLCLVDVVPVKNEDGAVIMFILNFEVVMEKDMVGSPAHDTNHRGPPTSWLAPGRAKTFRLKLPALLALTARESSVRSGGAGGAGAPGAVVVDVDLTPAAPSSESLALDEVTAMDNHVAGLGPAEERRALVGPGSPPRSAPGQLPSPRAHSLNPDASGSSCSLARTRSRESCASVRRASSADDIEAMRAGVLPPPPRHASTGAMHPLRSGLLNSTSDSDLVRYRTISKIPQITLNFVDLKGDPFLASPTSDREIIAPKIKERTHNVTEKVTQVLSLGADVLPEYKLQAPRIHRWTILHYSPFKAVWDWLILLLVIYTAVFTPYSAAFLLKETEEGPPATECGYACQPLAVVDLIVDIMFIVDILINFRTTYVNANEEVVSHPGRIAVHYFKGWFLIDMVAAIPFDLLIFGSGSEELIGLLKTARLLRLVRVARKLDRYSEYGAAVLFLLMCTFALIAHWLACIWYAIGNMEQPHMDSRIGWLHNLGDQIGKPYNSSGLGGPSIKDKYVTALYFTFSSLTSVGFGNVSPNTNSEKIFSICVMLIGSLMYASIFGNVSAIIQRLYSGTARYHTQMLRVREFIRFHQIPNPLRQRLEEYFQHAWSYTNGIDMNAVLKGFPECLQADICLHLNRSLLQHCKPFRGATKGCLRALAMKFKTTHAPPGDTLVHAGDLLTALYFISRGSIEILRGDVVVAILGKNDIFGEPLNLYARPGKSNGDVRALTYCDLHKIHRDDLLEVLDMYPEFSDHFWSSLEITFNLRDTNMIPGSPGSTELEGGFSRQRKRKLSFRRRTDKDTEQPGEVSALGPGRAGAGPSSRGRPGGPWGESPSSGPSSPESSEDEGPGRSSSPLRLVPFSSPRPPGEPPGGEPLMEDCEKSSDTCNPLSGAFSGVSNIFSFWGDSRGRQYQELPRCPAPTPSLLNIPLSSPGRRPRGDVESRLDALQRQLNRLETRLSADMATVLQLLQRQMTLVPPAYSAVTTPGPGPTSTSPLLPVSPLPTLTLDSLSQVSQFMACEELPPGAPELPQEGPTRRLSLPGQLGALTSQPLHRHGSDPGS
Another data set has as its system THLE-2. In words: Cytotoxicity against human THLE-2 cells assessed as reduction in cell viability measured after 72 hrs by ATPlite assay. It is filed as cell-based. Conditions: thle-2, 72 h, read-out: LC50 (the source's name). The essentials: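 THLE-2 cells were grown in BEGM with 0.7 μg/mL phosphoethanolamine, 0.5 ng/mL EGF and 10% FBS, plated at 10,000 cells/well and left to adhere for 24 h. Cells were exposed to 0–100 μM final (1% DMSO) for 72 h at 37 °C, 5% CO2.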

The target in data set [10] is T2, Bifunctional epoxide hydrolase 2 (Mus musculus, UniProt P34914).
T2 sequence (P34914 whole entry): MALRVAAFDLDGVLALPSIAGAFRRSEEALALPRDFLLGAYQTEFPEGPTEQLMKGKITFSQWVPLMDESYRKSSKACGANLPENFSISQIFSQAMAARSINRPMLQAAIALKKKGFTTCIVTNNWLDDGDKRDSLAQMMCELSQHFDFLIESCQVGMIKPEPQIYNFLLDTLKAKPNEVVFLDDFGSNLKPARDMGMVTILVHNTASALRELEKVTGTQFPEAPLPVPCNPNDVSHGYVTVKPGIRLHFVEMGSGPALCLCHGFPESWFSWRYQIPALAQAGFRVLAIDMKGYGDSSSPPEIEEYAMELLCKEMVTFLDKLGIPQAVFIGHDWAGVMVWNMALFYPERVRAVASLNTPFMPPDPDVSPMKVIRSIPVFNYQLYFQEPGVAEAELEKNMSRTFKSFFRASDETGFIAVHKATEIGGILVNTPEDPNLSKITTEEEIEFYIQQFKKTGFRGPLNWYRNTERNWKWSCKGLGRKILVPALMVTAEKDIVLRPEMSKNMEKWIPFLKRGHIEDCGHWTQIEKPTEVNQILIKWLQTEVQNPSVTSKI
In words: Inhibition of recombinant mouse soluble epoxide hydrolase using CMNPC as substrate preincubated for 5 mins followed by substrate addition and measured at 30 secs interval for 10 mins by fluorescence assay. The method in brief: as §2

The nature of data set [11]: Cytotoxicity against human PBMC assessed as reduction in cell viability measured after 72 hrs by ATPlite assay. The conditions noted are these: read-out: LC50 (the source's name).
For data set [12], the system named is AR-42J cell line. In words: Protection against cerulein-induced pancreatic damage in rat AR42J cells assessed as reduction in TRB3 mRNA level at 60 uM preincubated for 1 hr followed by cerulein addition and measured after 8 hrs by Trisure-reagent based RT-PCR analysis. It is filed as functional, cell-based. Conditions: time 9.0 hrs. The method in brief:
as §3

Data set [13] can be described thus: Stability in human liver microsomes assessed as parent compound remaining measured after 60 mins in presence of NADPH by LC-MS/MS analysis. The class given is ADME, Microsome. Conditions: read-out: Stabilty. The method in brief:
as §1

The structures appear in SMILES notation. Converted amounts (≈) assume the structure as drawn. The source made the active and inactive calls. The rule behind the calls is not given here.

For `CC(C)S(=O)(=O)N1CCC(NC(=O)NC23CC4CC(CC(C4)O2)C3)CC1`, the Activity entry in data set [1] is given as “Non-Toxic”. Further, the remaining at 1 h stood at 63.9% in [2], 63.9% in [6] and 72.7% in data set [13]. In addition, the IC50 came out at 1.9 nM in [3] and 79.1 nM in data set [10]. The outcome with AR-42J cell line [4], in the data set with AR-42J cell line [5], with AR-42J cell line [8] and with AR-42J cell line [12] was Active. The AUClast in data set [7] turned out to be 59.1 ng·h/mL. In “physchem”, this molecule gave a solubility (kinetic) at 2 h of 34 µM (≈ 13.1 µg/mL). For the same molecule, in [9], the “inhibition (INH)” value is given as “Not Active”. In addition, the CC50 with THLE-2 is greater than 100000 nM; in data set [11], greater than 20000 nM.

In the case of `CC(=O)N1CCC(NC(=O)NC23CC4CC(CC(C4)O2)C3)CC1`, the remaining at 1 h turned out to be 85.1% in data set [2], 80.5% in [6] and 88.8% in data set [13]. Further, the IC50 in [3] turned out to be 3.3 nM; in [10], 92.3 nM. The outcome with AR-42J cell line [4], in the data set on AR-42J cell line [5], with AR-42J cell line [8] and in the data set on AR-42J cell line [12] was Active. The kinetic solubility at 2 h in “physchem” turned out to be 59 µM (≈ 19 µg/mL). Also, in data set [9], the “inhibition (INH)” value is “Not Active”. The CC50 with THLE-2 is greater than 100000 nM; in data set [11], greater than 20000 nM.
